Drawing on ChEMBL document CHEMBL5214907 (J Med Chem, 2021), this text covers IC50 and Activity for one compound.

The source made the active and inactive calls. The rule behind the calls is not given here.

The target of test [1] is Nicotinic acetylcholine receptor alpha6/alpha3/beta4 (Rattus norvegicus, UniProt P04757+P12392+P43143). The test is described as follows: Inhibition of rat alpha6/alpha3beta4 nAChR expressed in xenopus oocytes assessed as inhibition of Ach- induced response at -70 mV holding potential and measured for 1 to 5 days in presence of Ach stimulation by voltage-clamp based electrophysiological method. It is filed as cell-based, Oocyte. Put shortly: (§1)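 Xenopus oocytes expressing cloned rat or human nAChR subtypes, recorded 1–5 d after injection. Held at −70 mV at room temperature and pulsed with ACh for 1 s every 60 s while peptide was flowed on. Where noted, Ba²⁺ replaced Ca²⁺ to limit current run-up after block. Values from 3–5 separate oocytes.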

Test [2] concerns the target Neuronal acetylcholine receptor; alpha2/beta4 (Homo sapiens, UniProt P30926+Q15822). The test is described as follows: Inhibition of human alpha2beta4 nAChR expressed in xenopus oocytes assessed as inhibition of Ach- induced response at -70 mV holding potential and measured for 1 to 5 days in presence of Ach stimulation by voltage-clamp based electrophysiological method. It is filed as cell-based, Oocyte. An outline of the steps: as §1

Test [3] deals with Neuronal acetylcholine receptor; alpha3/beta2 (Homo sapiens, UniProt P17787+P32297). The test is described as follows: Inhibition of human alpha3beta2 nAChR expressed in xenopus oocytes assessed as inhibition of Ach- induced response at -70 mV holding potential and measured for 1 to 5 days in presence of Ach stimulation by voltage-clamp based electrophysiological method. It is filed as cell-based, Oocyte. An outline of the steps:
as §1

Test [4] addresses Neuronal acetylcholine receptor; alpha2/beta2 (Homo sapiens, UniProt P17787+Q15822). The test is described as follows: Inhibition of human alpha2beta2 nAChR expressed in xenopus oocytes assessed as inhibition of Ach- induced response at -70 mV holding potential and measured for 1 to 5 days in presence of Ach stimulation by voltage-clamp based electrophysiological method. The format is cell-based, Oocyte. Put shortly: as §1

The target in test [5] is Neuronal acetylcholine receptor; alpha9/alpha10 (Homo sapiens, UniProt Q9GZZ6+Q9UGM1). The test is described as follows: Inhibition of human alpha9alpha10 nAChR expressed in xenopus oocytes assessed as inhibition of Ach- induced response at -70 mV holding potential and measured for 1 to 5 days in presence of Ach stimulation by voltage-clamp based electrophysiological method. It is filed as cell-based, Oocyte. Put shortly:
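Two-electrode voltage clamp on Xenopus oocytes expressing human α9α10, recorded 1–5 d after injection. Held at −70 mV at room temperature in Ca²⁺-containing ND-96. A 1 s pulse of 100 µM ACh was given every 60 s and peptide was flowed on. IC50 with 95% CI from 3–5 separate oocytes.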

Test [6] concerns the target Neuronal acetylcholine receptor; alpha4/beta2 (Rattus norvegicus, UniProt P09483+P12390). The test is described as follows: Inhibition of rat alpha4beta2 nAChR expressed in xenopus oocytes assessed as inhibition of Ach- induced response at -70 mV holding potential and measured for 1 to 5 days in presence of Ach stimulation by voltage-clamp based electrophysiological method. It is filed as cell-based, Oocyte. Put shortly: as §1

The target of test [7] is Nicotinic acetylcholine receptor alpha9/alpha10 (Rattus norvegicus, UniProt P43144+Q9JLB5). It is filed as cell-based, Oocyte.
In test [8] the target is Nicotinic acetylcholine receptor alpha6/alpha3/beta4 (Homo sapiens, UniProt P30926+P32297+Q15825). Description: Inhibition of human alpha6/alpha3beta4 nAChR expressed in xenopus oocytes assessed as inhibition of Ach- induced response at -70 mV holding potential and measured for 1 to 5 days in presence of Ach stimulation by voltage-clamp based electrophysiological method. The format is cell-based, Oocyte. Put shortly: as §1

Test [9] concerns the target Neuronal acetylcholine receptor; alpha3/beta4 (Rattus norvegicus, UniProt P04757+P12392). The test is described as follows: Inhibition of rat alpha3beta4 nAChR expressed in xenopus oocytes assessed as inhibition of Ach- induced response at -70 mV holding potential and measured for 1 to 5 days in presence of Ach stimulation by voltage-clamp based electrophysiological method. It is filed as cell-based, Oocyte. An outline of the steps:
as §1

For test [10], the target named is Neuronal acetylcholine receptor; alpha4/beta2 (Homo sapiens, UniProt P17787+P43681). Description: Inhibition of human alpha4beta2 nAChR expressed in xenopus oocytes assessed as inhibition of Ach- induced response at -70 mV holding potential and measured for 1 to 5 days in presence of Ach stimulation by voltage-clamp based electrophysiological method. It is filed as cell-based, Oocyte. Put shortly:
as §1

For test [11], the target named is Neuronal acetylcholine receptor subunit alpha-7 (Homo sapiens, UniProt P36544). Description: Inhibition of human alpha7 nAChR expressed in xenopus oocytes assessed as inhibition of Ach- induced response at -70 mV holding potential and measured for 1 to 5 days in presence of Ach stimulation by voltage-clamp based electrophysiological method. The format is cell-based, Oocyte. An outline of the steps: as §1

The target in test [12] is Neuronal acetylcholine receptor; alpha2/beta4 (Rattus norvegicus, UniProt P12389+P12392). Description: Inhibition of rat alpha2beta4 nAChR expressed in xenopus oocytes assessed as inhibition of Ach- induced response at -70 mV holding potential and measured for 1 to 5 days in presence of Ach stimulation by voltage-clamp based electrophysiological method. The format is cell-based, Oocyte. An outline of the steps: as §1

Test [13] in a line: Inhibition of human alpha6/alpha3beta2beta3 nAChR expressed in xenopus oocytes assessed as inhibition of Ach- induced response at -70 mV holding potential and measured for 1 to 5 days in presence of Ach stimulation by voltage-clamp based electrophysiological method. The format is cell-based. Particulars: Oocyte. Put shortly: as §1
Another test has as its system Mus musculus. The test is described as follows: Analgesic activity against oxaliplatin-induced peripheral neuropathic pain mouse model assessed as reversal of oxaliplatin-induced cold allodynia by measuring withdrawal latency at 4 to 40 microg/kg, sc for 22 days (5 days per week) and measured after 24 hrs post-injection by cold-plate test chamber analysis. Particulars: dose 4-40 µg/kg, time 22.0 day. The format is functional, organism-based. Put shortly: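 Mice, 8 per group. Oxaliplatin 3.5 mg/kg i.p. and peptide 4 or 40 µg/kg s.c., both in sterile 0.9% NaCl, given daily Wed–Fri and Mon–Tue through day 22; controls received saline. Cold allodynia tested on days 8, 15 and 22, 24 h after the last injection. Cold plate: 2–5 min acclimation at 23 °C, then cooled 10 °C/min until both forepaws lifted with shaking or licking. Mean ± SEM versus vehicle.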

In test [14] the target is Neuronal acetylcholine receptor; alpha3/beta4 (Homo sapiens, UniProt P30926+P32297). The test is described as follows: Inhibition of human alpha3beta4 nAChR expressed in xenopus oocytes assessed as inhibition of Ach- induced response at -70 mV holding potential and measured for 1 to 5 days in presence of Ach stimulation by voltage-clamp based electrophysiological method. The format is cell-based, Oocyte. Put shortly:
as §1

In test [15] the target is Neuronal acetylcholine receptor; alpha2/beta2 (Rattus norvegicus, UniProt P12389+P12390). The test is described as follows: Inhibition of rat alpha2beta2 nAChR expressed in xenopus oocytes assessed as inhibition of Ach- induced response at -70 mV holding potential and measured for 1 to 5 days in presence of Ach stimulation by voltage-clamp based electrophysiological method. The format is cell-based, Oocyte. Put shortly: as §1

Test [16] has as its target Neuronal acetylcholine receptor; alpha4/beta4 (Homo sapiens, UniProt P30926+P43681). The test is described as follows: Inhibition of human alpha4beta4 nAChR expressed in xenopus oocytes assessed as inhibition of Ach- induced response at -70 mV holding potential and measured for 1 to 5 days in presence of Ach stimulation by voltage-clamp based electrophysiological method. It is filed as cell-based, Oocyte. An outline of the steps: as §1

For test [17], the target named is Neuronal acetylcholine receptor; alpha4/beta4 (Rattus norvegicus, UniProt P09483+P12392). Description: Inhibition of rat alpha4beta4 nAChR expressed in xenopus oocytes assessed as inhibition of Ach- induced response at -70 mV holding potential and measured for 1 to 5 days in presence of Ach stimulation by voltage-clamp based electrophysiological method. The format is cell-based, Oocyte. An outline of the steps:
as §1

Test [18] is described as follows: Inhibition of human alpha1beta1deltaepsilon nAChR expressed in xenopus oocytes assessed as inhibition of Ach- induced response at -70 mV holding potential and measured for 1 to 5 days in presence of Ach stimulation by voltage-clamp based electrophysiological method. The format is cell-based. Conditions: Oocyte. Put shortly: as §1
Test [19] has as its target Nicotinic acetylcholine receptor alpha6/alpha3/beta2/beta3 (Rattus norvegicus, UniProt P04757+P12390+P12391+P43143). The test is described as follows: Inhibition of rat alpha6/alpha3beta2beta3 nAChR expressed in xenopus oocytes assessed as inhibition of Ach- induced response at -70 mV holding potential and measured for 1 to 5 days in presence of Ach stimulation by voltage-clamp based electrophysiological method. It is filed as cell-based, Oocyte. Put shortly:
as §1

Test [20] addresses Neuronal acetylcholine receptor; alpha3/beta2 (Rattus norvegicus, UniProt P04757+P12390). Description: Inhibition of rat alpha3beta2 nAChR expressed in xenopus oocytes assessed as inhibition of Ach- induced response at -70 mV holding potential and measured for 1 to 5 days in presence of Ach stimulation by voltage-clamp based electrophysiological method. The format is cell-based, Oocyte. Put shortly:
as §1

For test [21], the target named is Neuronal acetylcholine receptor subunit alpha-7 (Rattus norvegicus, UniProt Q05941). Description: Inhibition of rat alpha7 nAChR expressed in xenopus oocytes assessed as inhibition of Ach- induced response at -70 mV holding potential and measured for 1 to 5 days in presence of Ach stimulation by voltage-clamp based electrophysiological method. The format is cell-based, Oocyte. Put shortly: as §1

Sequence of Neuronal acetylcholine receptor; alpha4/beta4 (Rattus norvegicus, UniProt P09483+P12392) (P09483 whole entry): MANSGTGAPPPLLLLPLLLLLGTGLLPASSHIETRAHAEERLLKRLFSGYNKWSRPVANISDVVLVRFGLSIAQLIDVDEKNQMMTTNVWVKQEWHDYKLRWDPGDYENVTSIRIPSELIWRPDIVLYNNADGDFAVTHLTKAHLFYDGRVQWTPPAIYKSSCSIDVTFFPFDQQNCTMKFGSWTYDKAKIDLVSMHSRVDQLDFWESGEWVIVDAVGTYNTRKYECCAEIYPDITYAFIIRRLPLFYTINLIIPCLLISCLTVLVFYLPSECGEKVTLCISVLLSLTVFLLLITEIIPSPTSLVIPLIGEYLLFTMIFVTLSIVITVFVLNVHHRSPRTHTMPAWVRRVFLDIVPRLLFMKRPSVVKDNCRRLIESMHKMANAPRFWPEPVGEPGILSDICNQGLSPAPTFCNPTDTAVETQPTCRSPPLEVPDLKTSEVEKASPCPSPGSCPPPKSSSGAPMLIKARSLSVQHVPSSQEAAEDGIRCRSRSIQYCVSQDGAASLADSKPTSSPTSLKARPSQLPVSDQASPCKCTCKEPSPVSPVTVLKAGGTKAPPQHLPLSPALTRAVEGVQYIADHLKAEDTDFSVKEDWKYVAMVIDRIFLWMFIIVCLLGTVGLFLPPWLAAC
Sequence of Neuronal acetylcholine receptor; alpha4/beta4 (Rattus norvegicus, UniProt P09483+P12392) (P12392 whole entry): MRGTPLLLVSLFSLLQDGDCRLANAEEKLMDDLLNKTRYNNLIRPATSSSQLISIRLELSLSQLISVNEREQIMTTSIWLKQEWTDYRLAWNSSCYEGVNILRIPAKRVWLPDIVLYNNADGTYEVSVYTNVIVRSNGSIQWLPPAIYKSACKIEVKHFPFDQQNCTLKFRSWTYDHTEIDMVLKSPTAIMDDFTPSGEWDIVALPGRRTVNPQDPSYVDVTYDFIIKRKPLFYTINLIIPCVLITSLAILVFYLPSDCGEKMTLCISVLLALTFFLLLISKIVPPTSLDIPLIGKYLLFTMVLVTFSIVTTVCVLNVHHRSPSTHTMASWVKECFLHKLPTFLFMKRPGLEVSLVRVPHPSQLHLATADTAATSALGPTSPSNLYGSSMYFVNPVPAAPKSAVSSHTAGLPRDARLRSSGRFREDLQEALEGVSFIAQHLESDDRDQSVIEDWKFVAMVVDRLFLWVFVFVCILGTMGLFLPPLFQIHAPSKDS
Sequence of Neuronal acetylcholine receptor; alpha4/beta2 (Rattus norvegicus, UniProt P09483+P12390) (P09483 whole entry): as the sequence (P09483 whole entry) above
Sequence of Neuronal acetylcholine receptor; alpha4/beta2 (Rattus norvegicus, UniProt P09483+P12390) (P12390 whole entry): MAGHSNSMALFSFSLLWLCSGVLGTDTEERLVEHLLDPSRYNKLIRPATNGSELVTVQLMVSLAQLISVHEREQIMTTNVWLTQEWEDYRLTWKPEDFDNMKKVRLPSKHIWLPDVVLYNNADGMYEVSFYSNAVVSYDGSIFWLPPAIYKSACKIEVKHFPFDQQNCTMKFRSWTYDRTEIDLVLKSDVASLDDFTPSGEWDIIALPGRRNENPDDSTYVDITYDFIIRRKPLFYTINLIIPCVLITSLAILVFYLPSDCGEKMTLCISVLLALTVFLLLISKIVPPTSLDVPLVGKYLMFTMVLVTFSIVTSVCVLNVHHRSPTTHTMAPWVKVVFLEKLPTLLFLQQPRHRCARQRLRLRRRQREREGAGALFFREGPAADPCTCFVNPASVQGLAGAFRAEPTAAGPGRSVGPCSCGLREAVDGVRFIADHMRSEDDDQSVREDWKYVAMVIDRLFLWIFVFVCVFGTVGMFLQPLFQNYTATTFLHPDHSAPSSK
Sequence of Neuronal acetylcholine receptor; alpha4/beta2 (Homo sapiens, UniProt P17787+P43681) (P17787 whole entry): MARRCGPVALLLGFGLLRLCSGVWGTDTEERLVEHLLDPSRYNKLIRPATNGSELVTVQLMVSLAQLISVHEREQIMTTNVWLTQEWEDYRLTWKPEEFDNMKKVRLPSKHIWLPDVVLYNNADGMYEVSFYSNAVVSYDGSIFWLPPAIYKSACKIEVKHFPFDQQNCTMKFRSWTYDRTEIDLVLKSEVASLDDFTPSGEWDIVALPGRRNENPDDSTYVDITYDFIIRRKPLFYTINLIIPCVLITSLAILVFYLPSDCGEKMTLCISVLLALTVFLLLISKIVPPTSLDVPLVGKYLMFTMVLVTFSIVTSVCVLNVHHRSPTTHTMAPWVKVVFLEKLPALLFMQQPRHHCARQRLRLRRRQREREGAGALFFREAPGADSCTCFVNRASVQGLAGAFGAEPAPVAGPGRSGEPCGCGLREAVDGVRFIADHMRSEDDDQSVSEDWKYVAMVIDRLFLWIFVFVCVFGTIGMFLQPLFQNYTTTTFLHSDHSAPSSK
Sequence of Neuronal acetylcholine receptor; alpha4/beta2 (Homo sapiens, UniProt P17787+P43681) (P43681 whole entry): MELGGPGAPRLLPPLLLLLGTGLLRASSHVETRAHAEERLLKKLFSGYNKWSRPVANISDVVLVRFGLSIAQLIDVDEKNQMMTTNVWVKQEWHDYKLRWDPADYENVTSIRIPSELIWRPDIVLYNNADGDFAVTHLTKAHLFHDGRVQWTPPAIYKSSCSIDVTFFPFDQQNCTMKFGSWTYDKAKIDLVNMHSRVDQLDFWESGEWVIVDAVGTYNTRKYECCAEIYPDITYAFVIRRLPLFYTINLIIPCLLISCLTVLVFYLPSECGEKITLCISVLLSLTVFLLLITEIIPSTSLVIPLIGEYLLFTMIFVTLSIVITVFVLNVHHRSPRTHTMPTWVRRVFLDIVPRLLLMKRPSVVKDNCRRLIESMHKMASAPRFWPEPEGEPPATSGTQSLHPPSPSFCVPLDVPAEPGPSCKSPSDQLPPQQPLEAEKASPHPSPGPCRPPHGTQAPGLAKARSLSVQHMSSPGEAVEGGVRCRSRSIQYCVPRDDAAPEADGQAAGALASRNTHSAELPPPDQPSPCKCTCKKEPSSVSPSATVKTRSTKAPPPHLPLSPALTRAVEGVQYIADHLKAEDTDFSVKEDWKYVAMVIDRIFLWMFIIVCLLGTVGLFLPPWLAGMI
Sequence of Neuronal acetylcholine receptor; alpha2/beta2 (Homo sapiens, UniProt P17787+Q15822) (P17787 whole entry): as the sequence (P17787 whole entry) above
Sequence of Neuronal acetylcholine receptor; alpha2/beta2 (Homo sapiens, UniProt P17787+Q15822) (Q15822 whole entry): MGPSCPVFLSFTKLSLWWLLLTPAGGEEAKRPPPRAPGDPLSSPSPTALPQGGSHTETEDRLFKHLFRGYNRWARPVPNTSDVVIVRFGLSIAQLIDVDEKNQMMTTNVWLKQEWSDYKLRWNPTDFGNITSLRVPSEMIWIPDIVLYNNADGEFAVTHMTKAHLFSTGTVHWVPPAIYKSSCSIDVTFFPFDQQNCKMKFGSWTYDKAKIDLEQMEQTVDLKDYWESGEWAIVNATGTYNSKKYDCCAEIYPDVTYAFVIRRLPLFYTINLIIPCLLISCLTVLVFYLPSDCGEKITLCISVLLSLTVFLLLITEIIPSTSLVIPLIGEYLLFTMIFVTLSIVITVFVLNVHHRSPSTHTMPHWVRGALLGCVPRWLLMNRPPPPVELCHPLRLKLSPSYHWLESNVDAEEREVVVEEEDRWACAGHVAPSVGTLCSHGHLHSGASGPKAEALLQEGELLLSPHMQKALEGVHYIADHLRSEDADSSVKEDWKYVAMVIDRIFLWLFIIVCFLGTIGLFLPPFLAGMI
Sequence of Neuronal acetylcholine receptor subunit alpha-7 (Homo sapiens, UniProt P36544) (P36544 whole entry): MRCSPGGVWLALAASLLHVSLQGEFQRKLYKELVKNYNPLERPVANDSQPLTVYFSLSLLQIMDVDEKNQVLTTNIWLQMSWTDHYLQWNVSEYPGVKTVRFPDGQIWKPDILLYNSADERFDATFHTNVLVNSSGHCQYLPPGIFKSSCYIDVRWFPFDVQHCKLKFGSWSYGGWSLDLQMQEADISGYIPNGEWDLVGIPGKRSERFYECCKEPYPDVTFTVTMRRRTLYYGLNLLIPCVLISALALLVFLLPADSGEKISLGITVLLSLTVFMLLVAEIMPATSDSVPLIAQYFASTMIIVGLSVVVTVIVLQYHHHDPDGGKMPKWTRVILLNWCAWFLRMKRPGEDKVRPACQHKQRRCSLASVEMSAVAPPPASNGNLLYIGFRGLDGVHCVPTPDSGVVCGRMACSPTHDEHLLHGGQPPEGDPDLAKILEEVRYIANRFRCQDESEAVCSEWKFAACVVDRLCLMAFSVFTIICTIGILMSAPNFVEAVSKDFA

For the compound `C[C@@H](O)[C@@H]1NC(=O)[C@H]2NC(=O)[C@H](NC(=O)CN)CSSC[C@H](NC(=O)[C@H](CCCNC(=N)N)NC(=O)[C@@H]3CCCN3C(=O)[C@H](CC(=O)O)NC1=O)C(=O)N[C@@H](CCCNC(=N)N)C(=O)N[C@@H](Cc1ccc(O)c(I)c1)C(=O)N[C@@H](CCCN)C(=O)N[C@H](C(=O)N[C@H](CC(=O)N[C@@H](CCCNC(=N)N)C(=O)O)Cc1ccc(O)cc1)CSSC2(C)C`, the IC50 in [1] was above 10 µM; in [2] it was above 10 µM; in [3], above 10 µM; in [4], above 10 µM; in [5], 50 pM; in test [6], above 10 µM. The IC50 in test [7] is 0.00039 µM; in test [8] it was above 10 µM; in [9], above 10 µM; in [10], above 10 µM; in test [11], 0.115 µM; in test [12], above 10 µM. Besides, the 50% inhibitory concentration (IC50) in test [13], in test [14], in test [15], in test [16], in test [17] and in test [18] was above 10 µM in each case. Moreover, the figures for the IC50 in [19], in [20] and in test [21] were above 10 µM, above 10 µM and above 0.333 µM, respectively. The result with Mus musculus was Active.
